Source: ChEMBL document CHEMBL6092210, “Synthesis, in vitro and in vivo biological evaluation of novel dual compounds targeting both acetylcholinesterase and serotonergic 5-HT4 receptors with potential interest in the treatment of Alzheimer's disease” (Eur J Med Chem, 2024)

Experiments:
Cytochrome P450 2A6 = biological target: T1, Cytochrome P450 2A6 (Homo sapiens, UniProt P11509); assay: Inhibition of CYP2A6 in human liver microsomes using coumarin as substrate; format: ADME, Microsome
T1 sequence (P11509 whole entry): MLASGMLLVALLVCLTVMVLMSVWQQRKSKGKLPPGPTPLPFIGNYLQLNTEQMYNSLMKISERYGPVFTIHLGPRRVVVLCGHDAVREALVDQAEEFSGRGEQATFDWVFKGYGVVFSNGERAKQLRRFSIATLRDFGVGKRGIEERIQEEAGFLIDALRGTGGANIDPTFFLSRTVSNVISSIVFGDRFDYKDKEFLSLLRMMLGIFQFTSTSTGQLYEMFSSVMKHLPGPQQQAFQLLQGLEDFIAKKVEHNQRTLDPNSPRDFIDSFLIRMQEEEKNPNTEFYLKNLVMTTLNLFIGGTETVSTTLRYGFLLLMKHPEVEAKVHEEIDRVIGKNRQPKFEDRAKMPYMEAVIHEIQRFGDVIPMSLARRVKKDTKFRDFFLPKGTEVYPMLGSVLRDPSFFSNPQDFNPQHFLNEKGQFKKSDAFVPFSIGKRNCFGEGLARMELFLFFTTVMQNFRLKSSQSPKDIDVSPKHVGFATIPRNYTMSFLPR
In short: (§1)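 Human liver microsomes with a cocktail of CYP-specific probe substrates; metabolite formation monitored for each probe reaction. Test compound (fumarate) at 0.01, 0.1, 1, 10 and 100 μM. Control inhibitors run at a single concentration for each probe reaction. IC50 estimated.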

[1] = Drug metabolism in human liver microsome measured at 10 mins by UPLC/QE-orbitrap-MS method; format: ADME; conditions: microsomes
In short: (§2)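 Test compound as fumarate salt incubated with human, dog, mouse or rat liver microsomes over 0–60 min. Parent remaining measured by UPLC/QE-orbitrap-MS as relative LC/MS peak area (% of 0 min), n = 1.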

Cytochrome P450 2B6 = biological target: T2, Cytochrome P450 2B6 (Homo sapiens, UniProt P20813); assay: Inhibition of CYP2B6 in human liver microsomes using bupropion as substrate; format: ADME, Microsome; in short: as §1
T2 sequence (P20813 whole entry): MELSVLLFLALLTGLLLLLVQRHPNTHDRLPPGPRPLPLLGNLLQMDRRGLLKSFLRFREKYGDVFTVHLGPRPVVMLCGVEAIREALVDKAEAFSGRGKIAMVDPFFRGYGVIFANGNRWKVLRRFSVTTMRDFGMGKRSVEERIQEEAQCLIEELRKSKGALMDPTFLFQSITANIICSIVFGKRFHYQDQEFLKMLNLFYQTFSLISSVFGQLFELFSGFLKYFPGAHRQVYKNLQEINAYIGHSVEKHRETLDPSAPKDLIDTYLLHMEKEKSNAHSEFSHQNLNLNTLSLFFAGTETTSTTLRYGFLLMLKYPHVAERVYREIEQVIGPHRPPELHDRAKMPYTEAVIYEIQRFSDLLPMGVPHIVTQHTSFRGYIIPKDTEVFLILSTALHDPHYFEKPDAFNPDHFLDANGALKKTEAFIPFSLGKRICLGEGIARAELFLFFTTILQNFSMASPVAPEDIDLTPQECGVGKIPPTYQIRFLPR

[2] = biological target: 5-hydroxytryptamine receptor 4 (Homo sapiens, UniProt Q13639); assay: Binding affinity to human recombinant 5HT4 receptor assessed as inhibition constant incubated for 60 mins
Sequence of 5-hydroxytryptamine receptor 4 (Q13639 whole entry): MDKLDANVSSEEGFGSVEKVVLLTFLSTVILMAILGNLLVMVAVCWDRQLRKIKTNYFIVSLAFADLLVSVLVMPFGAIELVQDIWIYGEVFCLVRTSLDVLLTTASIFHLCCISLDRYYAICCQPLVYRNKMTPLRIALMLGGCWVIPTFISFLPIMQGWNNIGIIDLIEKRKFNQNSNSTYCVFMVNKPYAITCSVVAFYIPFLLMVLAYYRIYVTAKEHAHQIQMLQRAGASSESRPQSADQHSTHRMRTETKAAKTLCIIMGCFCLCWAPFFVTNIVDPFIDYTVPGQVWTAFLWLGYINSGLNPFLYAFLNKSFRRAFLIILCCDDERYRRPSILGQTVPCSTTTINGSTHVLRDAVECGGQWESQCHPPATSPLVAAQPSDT

[3] = Drug metabolism in mouse liver microsome measured at 40 mins by UPLC/QE-orbitrap-MS method; format: ADME; conditions: microsomes; in short: as §2
Cytochrome P450 2C9 = Cytochrome P450 2C9 (Homo sapiens, UniProt P11712); assay: Inhibition of CYP2C9 in human liver microsomes using diclofenac as substrate; format: ADME, Microsome; in short: as §1
Sequence of Cytochrome P450 2C9 (P11712 whole entry): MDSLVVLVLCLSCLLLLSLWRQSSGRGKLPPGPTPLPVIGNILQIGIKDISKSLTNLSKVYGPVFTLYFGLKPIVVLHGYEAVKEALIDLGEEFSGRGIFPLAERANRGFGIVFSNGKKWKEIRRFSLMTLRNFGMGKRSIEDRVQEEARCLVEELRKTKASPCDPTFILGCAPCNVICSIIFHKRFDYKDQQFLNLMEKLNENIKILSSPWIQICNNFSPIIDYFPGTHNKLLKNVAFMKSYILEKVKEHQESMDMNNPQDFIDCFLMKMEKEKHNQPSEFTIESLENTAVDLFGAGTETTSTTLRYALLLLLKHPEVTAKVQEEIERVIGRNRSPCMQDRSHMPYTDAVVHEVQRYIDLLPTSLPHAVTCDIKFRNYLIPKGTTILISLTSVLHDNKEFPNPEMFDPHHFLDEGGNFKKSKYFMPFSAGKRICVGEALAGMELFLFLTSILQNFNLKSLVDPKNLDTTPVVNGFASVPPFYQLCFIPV

[4] = MRT in Wistar rat at 0.3 to 3 mg/kg, iv; format: ADME, organism-based; conditions: in vivo, dose 0.3-3 mg/kg
In short: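 Single iv dose of 0.3, 1 or 3 mg/kg in 0.9 % saline, three animals per dose (C57Bl6 mice, Wistar rats). Terminal cardiac-puncture blood under isoflurane at six time points. Plasma protein-precipitated and assayed by UHPLC–MS/MS (LLOQ 1 ng/mL). Parameters from non-compartmental analysis.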

[5] = Drug metabolism in rat liver microsome measured at 60 mins by UPLC/QE-orbitrap-MS method; format: ADME; conditions: microsomes, 1 h; in short: as §2

COc1cc(N)c(F)cc1C(=O)CCC1CCN(CC2CCCCC2)CC1.O=C(O)/C=C/C(=O)O
IC50 (Cytochrome P450 2A6): > 100 µM
Drug metabolism [1]: 89%
IC50 (Cytochrome P450 2B6): 95.7 µM
Ki [2]: 0.0163 µM
Drug metabolism [3]: 25%
IC50 (Cytochrome P450 2C9): > 100 µM
MRT [4]: 1.15 h
Drug metabolism [5]: 6%
